Consider one compound from ChEMBL document CHEMBL5661970 (Cancer Res, 2006).

In data set [1] the test system is LS174T. In words: Antitumor activity against human LS174T cells xenografted in gamma-irradiation induced RH-rnu/rnu athymic rat assessed as tumor growth inhibition at 1.0 mg/kg, po administered once daily for 2 weeks and measured on day 14 relative to control. Type of data set: functional. The note with it: light or radiation study, 336 h, read-out: TGI. An outline of the steps: (§1)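 Rats were γ-irradiated with 7 Gy whole body, and 24 h later received s.c. tumor cells. Fragments (20-30 mg) from ~1,500 mm3 tumors were then implanted s.c. into irradiated athymic rats. Oral dosing at 0.2 or 1 mg/kg or vehicle ran once daily for 2 weeks from day 0. Tumors were measured with calipers twice weekly (length×width²×0.5). TGI% was taken versus vehicle on day 14 (BxPC-3: day 13), with an unpaired t test on RTV.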

Data set [2] concerns MDA-MB-231. Kind of data set: Antitumor activity against human MDA-MB-231 cells xenografted in gamma-irradiation induced RH-rnu/rnu athymic rat assessed as tumor growth inhibition at 1.0 mg/kg, po administered once daily for 2 weeks and measured on day 14 relative to control. The format is functional. The note with it: MDA-MB-231, light or radiation study, 336 h, read-out: TGI. An outline of the steps:
as §1

Data set [3] relates to LoVo. In words: Antitumor activity against human LoVo cells xenografted in gamma-irradiation induced RH-rnu/rnu athymic rat assessed as tumor growth inhibition at 0.2 mg/kg, po administered once daily for 2 weeks and measured on day 14 relative to control. The note with it: light or radiation study, 336 h, read-out: TGI. The format is functional. The procedure, abridged:
as §1
In general terms: A xenograft is tissue or cells of one species grown in another, often human tumour cells in immunodeficient mice.

Data set [4] concerns LS174T. In words: Antitumor activity against human LS174T cells xenografted in gamma-irradiation induced RH-rnu/rnu athymic rat assessed as tumor growth inhibition at 0.2 mg/kg, po administered once daily for 2 weeks and measured on day 14 relative to control. Type of data set: functional. The note with it: light or radiation study, 336 h, read-out: TGI. The procedure, abridged:
as §1

In data set [5] the test system is A549. In words: Antitumor activity against human A549 cells xenografted in F344/N Jcl-rnu athymic rat assessed as increase in percentage of necrotic areas in tumor by H and E staining based assay.
The test system of data set [6] is Calu-6. Kind of data set: Antitumor activity against human Calu-6 cells xenografted in gamma-irradiation induced RH-rnu/rnu athymic rat assessed as tumor growth inhibition at 1.0 mg/kg, po administered once daily for 2 weeks and measured on day 14 relative to control. Type of data set: functional. The note with it: Calu-6, light or radiation study, 336 h, read-out: TGI. An outline of the steps:
as §1

In data set [7] the test system is Calu-6. Kind of data set: Antitumor activity against human Calu-6 cells xenografted in RH-rnu/rnu athymic rat assessed as increased pericyte coverage at 1 mg/kg, po administered for 14 days by immunofluorescence staining analysis relative to control. Type of data set: functional. The note with it: time 14 day. An outline of the steps:
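Calu-6 xenografted athymic rats were randomized at 273-275 mm3 and dosed orally for 2 weeks. Paraffin sections were double-stained with anti-CD31 and Cy3-anti-α-smooth muscle actin. Pericyte-associated endothelial cells were counted in six fields per tumor, with six tumors per group and Dunnett's test.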

The nature of data set [8]: Apparent oral clearance in F344/N JcL-rnu athymic rat at 0.2 mg/kg, po measured upto 72 hrs by HPLC-MS/MS analysis. Type of data set: ADME, organism-based. The note with it: in vivo. An outline of the steps: (§2)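 Female F344/N JcL-rnu rats, four per group, single p.o. dose suspended in 0.5% methyl cellulose. Tail-vein blood sampled at set times to 72 h. Serum spiked with internal standard, deproteinated with acetonitrile, analysed by HPLC-MS/MS. Parameters derived by noncompartmental analysis.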

Data set [9] deals with OVCAR-3. Kind of data set: Antitumor activity against human OVCAR-3 cells xenografted in gamma-irradiation induced RH-rnu/rnu athymic rat assessed as tumor growth inhibition at 0.2 mg/kg, po administered once daily for 2 weeks and measured on day 14 relative to control. Type of data set: functional. The note with it: OVCAR-3, light or radiation study, 336 h, read-out: TGI. The procedure, abridged: as §1

Data set [10] in a line: Apparent oral clearance in F344/N JcL-rnu athymic rat at 5 mg/kg, po measured upto 72 hrs by HPLC-MS/MS analysis. Type of data set: ADME, organism-based. The note with it: in vivo. An outline of the steps: as §2
Data set [11] concerns the target Insulin-like growth factor 1 receptor (Homo sapiens, UniProt P08069). Kind of data set: Inhibition of IGF-1R (unknown origin) in presence of ATP. The procedure, abridged: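 Cell-free kinase assay using recombinant tyrosine kinases with 1 μmol/L ATP, run in quadruplicate. IC50 values determined.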
The target of data set [12] is Platelet-derived growth factor receptor beta (Homo sapiens, UniProt P09619). Kind of data set: Inhibition of PDGFR-beta (unknown origin) in presence of ATP.
Chain of Platelet-derived growth factor receptor beta (P09619 whole entry): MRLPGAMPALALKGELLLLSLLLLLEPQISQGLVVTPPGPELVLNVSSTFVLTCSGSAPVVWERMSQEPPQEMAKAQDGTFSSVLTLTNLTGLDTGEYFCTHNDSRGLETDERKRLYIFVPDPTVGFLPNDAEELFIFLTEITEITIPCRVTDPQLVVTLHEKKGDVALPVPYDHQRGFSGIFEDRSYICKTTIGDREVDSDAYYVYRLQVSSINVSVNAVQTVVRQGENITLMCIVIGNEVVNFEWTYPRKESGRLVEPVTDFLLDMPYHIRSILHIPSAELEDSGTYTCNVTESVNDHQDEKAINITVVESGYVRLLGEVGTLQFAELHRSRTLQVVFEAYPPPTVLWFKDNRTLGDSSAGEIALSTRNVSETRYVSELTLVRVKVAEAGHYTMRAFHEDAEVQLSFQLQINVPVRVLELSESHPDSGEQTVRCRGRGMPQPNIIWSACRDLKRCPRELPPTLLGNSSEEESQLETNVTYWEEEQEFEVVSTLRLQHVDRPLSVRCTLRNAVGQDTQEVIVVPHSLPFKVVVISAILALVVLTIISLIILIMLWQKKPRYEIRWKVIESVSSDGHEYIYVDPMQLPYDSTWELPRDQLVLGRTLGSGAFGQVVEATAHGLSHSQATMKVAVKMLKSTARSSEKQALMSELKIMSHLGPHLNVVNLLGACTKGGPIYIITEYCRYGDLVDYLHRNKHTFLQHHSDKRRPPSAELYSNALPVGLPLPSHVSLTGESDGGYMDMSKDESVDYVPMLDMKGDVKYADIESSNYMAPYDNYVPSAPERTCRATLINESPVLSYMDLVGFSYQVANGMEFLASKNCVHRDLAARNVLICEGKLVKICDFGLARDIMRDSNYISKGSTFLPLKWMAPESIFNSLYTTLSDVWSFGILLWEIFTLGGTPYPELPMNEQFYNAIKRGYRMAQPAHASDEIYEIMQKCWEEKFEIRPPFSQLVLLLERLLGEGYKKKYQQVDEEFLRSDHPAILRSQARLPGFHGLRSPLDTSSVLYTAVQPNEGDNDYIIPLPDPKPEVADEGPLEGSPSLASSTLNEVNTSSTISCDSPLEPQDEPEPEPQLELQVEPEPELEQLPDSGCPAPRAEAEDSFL
Data set [13] deals with SK-OV-3. Kind of data set: Antitumor activity against human SK-OV-3 cells xenografted in gamma-irradiation induced RH-rnu/rnu athymic rat assessed as tumor growth inhibition at 0.2 mg/kg, po administered once daily for 2 weeks and measured on day 14 relative to control. Type of data set: functional. The note with it: SK-OV-3, light or radiation study, 336 h, read-out: TGI.

Data set [14] concerns HUVEC. In words: Inhibition of cell migration in VEGF-induced serum-starved human HUVEC cells at >= 10 nmol/L incubated for 22 hrs by calcein AM staining based fluorescence plate reader analysis. Type of data set: functional. An outline of the steps: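 HUVECs starved 5 h in EBM-2 with 0.1% BSA, placed in upper chamber of microchamber plate; lower chamber held 10 ng/mL VEGF, 0.1% FBS, 0.1% BSA. Compound in both chambers. After 22 h, migrated cells stained with 4 μg/mL calcein AM, read at 485/530 nm; 100%/0% set with/without VEGF in 0.1% DMSO; n = 10.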

Data set [15] has as its system CAKI-1. Kind of data set: Antitumor activity against human CAKI-1 cells xenografted in gamma-irradiation induced RH-rnu/rnu athymic rat assessed as tumor growth inhibition at 0.2 mg/kg, po administered once daily for 2 weeks and measured on day 14 relative to control. The note with it: CAKI-1, light or radiation study, 336 h, read-out: TGI. The format is functional. The procedure, abridged:
as §1

Data set [16] has as its target Tyrosine-protein kinase JAK2 (Homo sapiens, UniProt O60674). Kind of data set: Inhibition of Jak2 (unknown origin) in presence of ATP.
A short description of data set [17]: Average concentration at steady state in F344/N JcL-rnu athymic rat at 0.2 mg/kg/day, po measured upto 72 hrs by HPLC-MS/MS analysis. The format is ADME, organism-based. The note with it: in vivo. The procedure, abridged: (§3)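 Steady-state serum levels for repeated oral 0.2 mg/kg daily dosing were simulated from single-dose serum data (female F344/N JcL-rnu rats, four per group, tail-vein sampling to 72 h, HPLC-MS/MS, noncompartmental analysis), not measured directly.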

Data set [18] has as its system Calu-6. In words: Antitumor activity against human Calu-6 cells xenografted in RH-rnu/rnu athymic rat assessed as decreased microvessel density at 0.2 mg/kg, po administered for 14 days by immunofluorescence staining analysis relative to control. The note with it: time 14 day. The format is functional. More on the design: scale not given: the % may be the effect or the level left.

The nature of data set [19]: Maximum concentration at steady state in F344/N JcL-rnu athymic rat at 0.2 mg/kg/day, po measured upto 72 hrs by HPLC-MS/MS analysis. The format is ADME, organism-based. The note with it: in vivo. An outline of the steps: as §3
Data set [20] has as its system Calu-6. In words: Antitumor activity against human Calu-6 cells xenografted in gamma-irradiation induced RH-rnu/rnu athymic rat assessed as tumor growth inhibition at 0.2 mg/kg, po administered once daily for 2 weeks and measured on day 14 relative to control. The format is functional. The note with it: Calu-6, light or radiation study, 336 h, read-out: TGI. The procedure, abridged: as §1

Data set [21] is described as follows: AUC (0-infinity) in F344/N JcL-rnu athymic rat at 0.04 mg/kg, po measured upto 72 hrs by HPLC-MS/MS analysis. Type of data set: ADME, organism-based. The note with it: in vivo. An outline of the steps:
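Female athymic rats, four per group, given a single oral dose suspended in 0.5% methyl cellulose in water. Tail-vein blood was drawn at set times up to 72 h. Serum was spiked with internal standard, deproteinated with acetonitrile and analysed by HPLC-MS/MS. AUCinf came from noncompartmental analysis.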

Data set [22] relates to HUVEC. Kind of data set: Antiproliferative activity against VEGF-induced human HUVEC cells assessed as cell viability incubated for 72 hrs by WST-1 assay.

Calls of active or inactive are those of the source. The calls are words filed in the database; no cut-off is given here. Where only a bound is given, the exact number is not on record here.

Chain of Insulin-like growth factor 1 receptor (P08069 31-736 limits assumed): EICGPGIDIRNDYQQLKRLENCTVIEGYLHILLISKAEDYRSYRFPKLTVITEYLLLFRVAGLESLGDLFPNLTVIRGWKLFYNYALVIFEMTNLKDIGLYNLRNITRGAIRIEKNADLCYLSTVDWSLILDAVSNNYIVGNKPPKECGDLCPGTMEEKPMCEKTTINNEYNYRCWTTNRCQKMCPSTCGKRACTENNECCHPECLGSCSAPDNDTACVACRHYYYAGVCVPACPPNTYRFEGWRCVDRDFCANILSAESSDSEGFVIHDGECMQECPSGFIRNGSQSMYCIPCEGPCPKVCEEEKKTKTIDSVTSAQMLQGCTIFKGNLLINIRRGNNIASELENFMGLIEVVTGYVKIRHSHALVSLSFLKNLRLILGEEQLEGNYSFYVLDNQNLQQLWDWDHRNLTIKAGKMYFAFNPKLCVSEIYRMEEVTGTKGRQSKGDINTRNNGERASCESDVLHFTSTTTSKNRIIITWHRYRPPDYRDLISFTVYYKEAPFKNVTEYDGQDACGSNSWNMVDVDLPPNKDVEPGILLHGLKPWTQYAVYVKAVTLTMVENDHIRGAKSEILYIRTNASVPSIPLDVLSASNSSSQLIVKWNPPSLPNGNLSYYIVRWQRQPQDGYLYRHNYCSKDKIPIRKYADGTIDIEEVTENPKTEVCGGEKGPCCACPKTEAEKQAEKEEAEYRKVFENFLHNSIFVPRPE
Chain of Insulin-like growth factor 1 receptor (P08069 741-1367 limits assumed): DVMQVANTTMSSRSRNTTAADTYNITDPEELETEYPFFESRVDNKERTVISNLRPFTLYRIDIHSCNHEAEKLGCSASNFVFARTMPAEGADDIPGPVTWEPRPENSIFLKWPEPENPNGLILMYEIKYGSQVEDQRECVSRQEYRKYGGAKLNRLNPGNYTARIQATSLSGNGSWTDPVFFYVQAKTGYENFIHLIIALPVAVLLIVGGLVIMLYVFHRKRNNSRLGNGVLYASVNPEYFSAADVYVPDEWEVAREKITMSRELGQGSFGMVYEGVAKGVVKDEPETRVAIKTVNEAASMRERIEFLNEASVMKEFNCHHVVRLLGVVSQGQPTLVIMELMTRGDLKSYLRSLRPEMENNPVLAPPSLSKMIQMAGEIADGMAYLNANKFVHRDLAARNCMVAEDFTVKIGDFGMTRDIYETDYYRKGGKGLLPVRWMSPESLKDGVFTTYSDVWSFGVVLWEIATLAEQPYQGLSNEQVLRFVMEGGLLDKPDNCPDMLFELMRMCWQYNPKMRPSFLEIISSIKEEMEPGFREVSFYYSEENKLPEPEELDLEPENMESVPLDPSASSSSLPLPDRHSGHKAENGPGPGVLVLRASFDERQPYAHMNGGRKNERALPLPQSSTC
Chain of Tyrosine-protein kinase JAK2 (O60674 whole entry): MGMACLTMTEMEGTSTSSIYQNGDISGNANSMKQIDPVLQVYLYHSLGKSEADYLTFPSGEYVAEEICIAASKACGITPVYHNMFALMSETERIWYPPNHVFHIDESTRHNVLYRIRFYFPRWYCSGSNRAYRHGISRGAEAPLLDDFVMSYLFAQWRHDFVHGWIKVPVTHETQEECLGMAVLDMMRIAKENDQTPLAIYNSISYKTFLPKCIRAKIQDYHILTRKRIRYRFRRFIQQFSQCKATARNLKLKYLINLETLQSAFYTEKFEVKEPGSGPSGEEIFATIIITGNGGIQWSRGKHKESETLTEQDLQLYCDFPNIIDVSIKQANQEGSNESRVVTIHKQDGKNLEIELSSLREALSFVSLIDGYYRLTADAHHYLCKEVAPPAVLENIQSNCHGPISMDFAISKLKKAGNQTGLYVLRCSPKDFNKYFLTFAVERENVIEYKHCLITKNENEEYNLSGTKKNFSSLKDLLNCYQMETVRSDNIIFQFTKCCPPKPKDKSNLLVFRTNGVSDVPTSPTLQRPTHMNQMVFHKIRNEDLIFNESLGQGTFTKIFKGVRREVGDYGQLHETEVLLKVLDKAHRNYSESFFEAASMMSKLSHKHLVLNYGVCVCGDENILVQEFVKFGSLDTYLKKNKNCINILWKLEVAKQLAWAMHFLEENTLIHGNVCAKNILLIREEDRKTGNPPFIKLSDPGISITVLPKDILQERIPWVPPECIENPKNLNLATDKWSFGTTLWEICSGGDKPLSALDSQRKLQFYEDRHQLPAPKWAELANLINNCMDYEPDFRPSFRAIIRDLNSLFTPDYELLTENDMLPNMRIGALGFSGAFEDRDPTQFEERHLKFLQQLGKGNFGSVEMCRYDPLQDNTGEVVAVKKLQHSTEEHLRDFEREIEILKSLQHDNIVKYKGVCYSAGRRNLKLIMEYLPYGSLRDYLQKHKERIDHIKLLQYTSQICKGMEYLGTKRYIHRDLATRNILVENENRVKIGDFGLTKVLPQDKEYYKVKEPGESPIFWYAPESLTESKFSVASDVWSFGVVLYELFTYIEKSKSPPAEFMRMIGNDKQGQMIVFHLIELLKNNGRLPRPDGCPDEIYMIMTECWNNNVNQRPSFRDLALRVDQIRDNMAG

As to `COc1cc2nccc(Oc3ccc(NC(=O)Nc4cc(C)on4)c(Cl)c3)c2cc1OC` [TIVOZANIB], the results for the inhibition in vivo at 1 mg/kg in data set [1], in data set [2] and in [6] were 99.7%, greater than 100% and 99.2%, respectively. Besides, the inhibition in vivo at 0.2 mg/kg in data set [3] stood at 60.3%; in data set [4], 85.7%; in data set [9], 25%; in data set [13] it was 93.4%; in data set [15] it was 26.9%; in data set [20] it was 44.1%. For the same compound, in data set [5], the outcome was Active. In addition, the Activity in [7] was determined as 50.5%; in data set [18] it was 42.5%. The CL/F (commonly the apparent clearance, not corrected for the fraction that reaches the circulation) is 2.07 mL/min/kg in data set [8] and 1.88 mL/min/kg in data set [10]. The 50% inhibitory concentration (IC50) (commonly the concentration at which inhibition is half-maximal) was greater than 1000 nM in data set [11], 49 nM in [12], greater than 1000 nM in data set [16] and 0.67 nM in data set [22]. Also, the inhibition entry in [14] is “Active”. Further, the “Cave,ss” value in data set [17] was 69.5 ng/mL. Moreover, the peak level in [19] (Cmax) was 124 ng/mL. Besides, the AUC(0-inf) (as a rule, the area under the concentration-time curve extrapolated to infinity) in data set [21] turned out to be 340 ng·h/mL.
